Source: ChEMBL document CHEMBL1121475, “Inhibitors of indoleethylamine N-methyltransferase. Derivatives of 3-methyl-2-thiazolidinimine. In vitro, in vivo, and metabolic studies” (J Med Chem, 1980)

Experiments:
[1] = tested on: Oryctolagus cuniculus; assay: Percent of 3-Methyl-thiazolidin-2-ylideneamine as administered dose was reported in rabbit 3 by Gas-liquid chromatographic analysis; type: ADME, organism-based; conditions: in vivo
Method in brief: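 Rabbits 3 (single 100 mg/kg) and 4 (two 100 mg/kg doses 2 h apart) were gavaged with [14C]-labelled parent amide (204.6 dpm/μg). They were not killed; urine was collected 0-24 h. The metabolite was quantified by GLC of trimethylsilylated extracts against an internal-standard peak-height-ratio curve. Results are given as % of urinary radioactivity or % of administered dose, mean of two determinations.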

[2] = tested on: Oryctolagus cuniculus; assay: 100 mg/kg of [14C]- radiolabeled compound was intravenously (gavage) injected in rabbit3, and radioactivity content in feces was estimated at total hours; type: ADME, organism-based; conditions: rabbit, in vivo, po, in the assay text read “orally (gavage) administered” for “intravenously (gavage) injected”
Method in brief: (§1)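 Rabbit given 100 mg/kg [14C]-labelled drug by gavage, 204.6 dpm/μg, in water/0.1 N HCl at 6.66 mg/mL. Rabbit 1 was killed at 2 h and liver, lung, kidney and blood taken; tissue values are μg equivalents/g and tissue:plasma ratio. Rabbit 3 was kept for urine (0-24, 24-48, 48-72 h) and feces (0-48 h), expressed as % of dose.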

[3] = tested on: Oryctolagus cuniculus; assay: 100 mg/kg of [14C]- radiolabeled compound was orally (gavage) injected in rabbit1plasma, and radioactivity content in feces was estimated; type: ADME, organism-based; conditions: rabbit, in vivo, po; method in brief: as §1
[4] = tested on: Oryctolagus cuniculus; assay: 200 mg/kg of [14C]- radiolabeled compound was intravenously (gavage) injected in rabbit4, and radioactivity content in feces was estimated at total hours; type: ADME, organism-based; conditions: rabbit, in vivo, po, in the assay text read “orally (gavage) administered” for “intravenously (gavage) injected”
Method in brief: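 Rabbit given two 100 mg/kg gavage doses of [14C]-labelled drug, 2 h apart, 204.6 dpm/μg, 6.66 mg/mL in water/0.1 N HCl. Rabbit 2 was killed 2 h after the last dose and liver, lung, kidney and plasma taken (μg equivalents/g; tissue:plasma ratio). Rabbit 4 gave urine over 0-4, 0-24, 24-48 and 48-72 h and feces over 0-48 h, as % of dose.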

[5] = tested on: Oryctolagus cuniculus; assay: Radioactivity measurements were performed following oral administration of the 100 mg/kg in rabbit 5 after 2 hr brain; type: ADME, organism-based; design: dose 100 mg/kg, route oral; conditions: in vivo
Method in brief: (§2)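 Male rabbits (900-1060 g) received [14C]-labelled parent amide, 100 mg/kg (251.7 dpm/μg, pH about 4.5), by gavage. At 2 or 6 h they were killed by air injection into the ear vein. Blood was drawn by cardiac puncture; brain and lung were homogenized in water (1 g = 10 mL). Radioactivity is expressed as μg equivalents of parent per g or mL.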

[6] = tested on: Oryctolagus cuniculus; assay: Radioactivity measurements were performed following oral administration of the 100 mg/kg in rabbit 5 after 2 hr lung; type: ADME, organism-based; design: dose 100 mg/kg, route oral; conditions: in vivo; method in brief: as §2
[7] = tested on: Oryctolagus cuniculus; assay: Radioactivity measurements were performed following oral administration of the 100 mg/kg in rabbit 7 after 6 hr in plasma; type: ADME, organism-based; design: dose 100 mg/kg, route oral; conditions: in vivo; method in brief: as §2
[8] = tested on: Oryctolagus cuniculus; assay: Radioactivity measurements were performed following oral administration of the 100 mg/kg in rabbit 8 after 6 hr in plasma; type: ADME, organism-based; design: dose 100 mg/kg, route oral; conditions: in vivo; method in brief: as §2
[9] = tested on: Oryctolagus cuniculus; assay: Evaluation of formation of 3-Methyl-thiazolidin-2-ylideneamine from the radiolabeled compound, orally administered, from rabbit 1,2 kidney was analyzed by Gas-liquid chromatographic analysis; type: ADME, organism-based; conditions: in vivo, po
Method in brief: (§3)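 Rabbit 1 was given [14C]-labelled parent amide, 100 mg/kg (204.6 dpm/μg), orally by gavage and killed 2 h later. Urine (0-2 h), blood, liver, lung and kidney were collected. Samples were extracted, trimethylsilylated with BSA/pyridine at 70 °C for 12-16 h, and run by GLC on 3% OV-210 at 95 °C against the internal standard 3-ethyl-2-thiazolidinimine. Output is % of radioactivity present as the metabolite, mean of two determinations.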

[10] = tested on: Oryctolagus cuniculus; assay: Evaluation of formation of 3-Methyl-thiazolidin-2-ylideneamine from the radiolabeled compound, orally administered, from rabbit 1,2 liver was analyzed by Gas-liquid chromatographic analysis; type: ADME, organism-based; conditions: in vivo, po; method in brief: as §3
[11] = tested on: Oryctolagus cuniculus; assay: Evaluation of formation of 3-Methyl-thiazolidin-2-ylideneamine from the radiolabeled compound, orally administered, from rabbit 1,2 plasma was analyzed by Gas-liquid chromatographic analysis; type: ADME, organism-based; conditions: in vivo, po; method in brief: as §3
[12] = tested on: Oryctolagus cuniculus; assay: Evaluation of formation of 3-Methyl-thiazolidin-2-ylideneamine from the radiolabeled compound, orally administered, from rabbit 2,4 liver was analyzed by Gas-liquid chromatographic analysis; type: ADME, organism-based; conditions: in vivo, po
Method in brief: (§4)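 Rabbit 2 was gavaged twice with [14C]-labelled parent amide, 100 mg/kg each dose (204.6 dpm/μg), 2 h apart, and killed 2 h after the second dose. Urine (0-4 h), blood, liver, lung and kidney were taken. The metabolite was measured by GLC of trimethylsilyl derivatives (3% OV-210, 95 °C, internal standard 3-ethyl-2-thiazolidinimine). Values are % of radioactivity as metabolite, mean of two determinations.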

[13] = tested on: Oryctolagus cuniculus; assay: Evaluation of formation of 3-Methyl-thiazolidin-2-ylideneamine from the radiolabeled compound, orally administered, from rabbit 2,4 plasma was analyzed by Gas-liquid chromatographic analysis; type: ADME, organism-based; conditions: in vivo, po; method in brief: as §4
[14] = molecular target: Indolethylamine N-methyltransferase (Homo sapiens) (UniProt O95050); assay: In vitro evaluation of Indoleethylamine-N-methyltransferase in human lung preparations for ability to inhibit conversion of N-methyltryptamine (NMT) to N,N-dimethyltryptamine (DMT) at dose 25 ug/mL; type: tissue-based
Sequence of Indolethylamine N-methyltransferase (Homo sapiens) (O95050 whole entry): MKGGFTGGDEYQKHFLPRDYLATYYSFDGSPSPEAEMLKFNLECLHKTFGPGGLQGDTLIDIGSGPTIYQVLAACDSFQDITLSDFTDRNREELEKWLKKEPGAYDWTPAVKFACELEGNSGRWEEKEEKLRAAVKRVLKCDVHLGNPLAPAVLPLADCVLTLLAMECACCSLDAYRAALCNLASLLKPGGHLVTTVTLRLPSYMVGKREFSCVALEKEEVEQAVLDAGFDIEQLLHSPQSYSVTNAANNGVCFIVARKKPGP
Method in brief: (§5)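 Human lung INMT was taken from the 50000g supernatant, cut with 40-60% ammonium sulfate, dialysed and purified on Sephadex G-150. The reaction contained 0.007 M N-methyltryptamine stock, S-[methyl-14C]adenosylmethionine and potassium phosphate, pH 7.9, in 0.105 mL, run 90 min at 37 °C. It was stopped with borate at pH 10. [14C]DMT was extracted into isoamyl alcohol and counted by scintillation.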

[15] = molecular target: Indolethylamine N-methyltransferase (Homo sapiens) (UniProt O95050); assay: In vitro evaluation of Indoleethylamine-N-methyltransferase in human lung preparations for the ability to inhibit conversion of N-methyltryptamine (NMT) to N,N-dimethyltryptamine (DMT) at dose 2.5 ug/mL; type: tissue-based; method in brief: as §5
[16] = Dose that causes approximately 50% lethality in mice, when given intraperitoneally; Value ranges from 1000-1500; type: ADME, organism-based; conditions: mouse, in vivo, ip
[17] = tested on: Indolethylamine N-methyltransferase (Oryctolagus cuniculus); assay: Compound tested for inhibitory activity against rabbit lung Indoleethylamine-N-methyltransferase at oral dose 25 mg/kg
[18] = tested on: Indolethylamine N-methyltransferase (Oryctolagus cuniculus); assay: In vivo evaluation of specific activity against rabbit lung Indoleethylamine-N-methyltransferase at intravenous dose of 5 mg/kg
[19] = tested on: Oryctolagus cuniculus; assay: 100 mg/kg of [14C]- radiolabeled compound was orally (gavage) administered in rabbit 1, and radioactivity content in lung was estimated; conditions: in vivo, po
[20] = tested on: Oryctolagus cuniculus; assay: 200 mg/kg of [14C]- radiolabeled compound was orally administered in rabbit4, and radioactivity content in urine was estimated at 24-48 h; conditions: rabbit, in vivo, po
[21] = tested on: Oryctolagus cuniculus; assay: 200 mg/kg of [14C]- radiolabeled compound was orally administered in rabbit4, and radioactivity content in urine was estimated at 48-72 h; conditions: rabbit, in vivo, po
[22] = tested on: Oryctolagus cuniculus; assay: 200 mg/kg of [14C]- radiolabeled compound was orally administered in rabbit4, and radioactivity content in urine was estimated at total hours; conditions: rabbit, in vivo, po

CN1CCS/C1=N\C(=O)CCC(=O)/N=C1/SCCN1C
Administered dose [1]: 41.2% | Administered dose [2]: 90.7% | Plasma concentration [3]: 23.5 µg/g | Administered dose [4]: 94% | Radioactivity level [5]: 17.8 µg/g | Radioactivity level [6]: 36.4 µg/g | Radioactivity level [7]: 4.1 µg/mL | Radioactivity level [8]: 4 µg/mL | Radioactivity [9]: 72.8% | Radioactivity [10]: 37.9% | Radioactivity [11]: 26.5% | Radioactivity [12]: 34.4% | Radioactivity [13]: 48.9% | inhibition [14]: 12% | inhibition [15]: 74% | LD50 [16]: 1000 mg/kg | inhibition [17]: 76.1% | Specific activity [18]: 37000 dpm | Radioactivity concentration [19]: 36.3 µg/g | Administered dose [20]: 0.8% | Administered dose [21]: 0.1% | Administered dose [22]: 88%
